MrgX1 agonist: human MrgX1 receptor agonism, primary screen. Q96LB2. MrgX1-HEK293 cells, Fluo-4 calcium fluorescence, agonist mode; hits give high values. B-score at 10 µM. 310,000 tested, 0.44% active. AID 588627;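 active = calcium response B-score plate-corrected fluorescence ratio at least 3 library SD, with starting fluorescence B-score inside 5 SD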
Target sequence (Q96LB2 whole entry, looked up): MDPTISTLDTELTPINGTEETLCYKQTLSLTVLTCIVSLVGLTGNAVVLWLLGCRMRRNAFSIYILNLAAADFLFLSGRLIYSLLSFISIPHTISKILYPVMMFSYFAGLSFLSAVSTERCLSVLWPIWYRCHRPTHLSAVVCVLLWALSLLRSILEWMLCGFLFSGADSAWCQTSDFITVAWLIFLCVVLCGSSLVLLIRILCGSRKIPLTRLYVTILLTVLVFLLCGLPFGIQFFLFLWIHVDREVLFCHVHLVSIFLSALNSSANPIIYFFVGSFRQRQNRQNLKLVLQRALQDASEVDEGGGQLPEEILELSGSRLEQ
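Assay system: stable human MrgX1 HEK293 cell line. Quantity: 15,000 cells per well. Schedule: cells plated overnight, dye loaded 0.5 h 37 °C, 0.5 h room temperature. Detection: Fluo-4 NW calcium-flux fluorescence, kinetic read. Read-out basis: peak-minus-minimum fluorescence over baseline, converted to B scores. Control set: positive and negative control wells on each plate.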
RGS4 block: inhibitors of human RGS4 | B-score at 10 µM | HEK293 M3R/RGS4 inducible, Fluo-4 calcium flux; hits give high values; triggered by carbachol at its EC20 | P49798 | 310,000 tested, 0.45% active;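 active = B-score, a plate-corrected calcium signal, over three deviations above library mean, with baseline fluorescence within five deviations of library mean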;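 also: RGS4 expression induced by doxycycline in cells with stable M3 receptor; B-score is computed from the integrated fluorescence ratio over baseline after carbachol; higher B-score means a larger calcium signal and so more RGS4 inhibition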
Target sequence (P49798 whole entry, looked up): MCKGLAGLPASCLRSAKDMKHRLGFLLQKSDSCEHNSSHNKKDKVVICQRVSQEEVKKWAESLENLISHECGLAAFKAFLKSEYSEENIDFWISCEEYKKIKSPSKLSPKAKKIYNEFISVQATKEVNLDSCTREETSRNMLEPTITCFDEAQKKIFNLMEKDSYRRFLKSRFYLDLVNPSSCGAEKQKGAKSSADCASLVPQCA
MrgX1 antag: human MrgX1 receptor antagonism, primary screen; 310,000 tested, 1.3% active; Q96LB2; B-score at 10 µM; MRGX1-HEK293 calcium flux, Fluo-4, BAM8-22 antagonism; hits give low values;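 active = calcium-response B-score plate-corrected more than 3 library SD below zero, starting fluorescence within 5 deviations, no agonist response on first addition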;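 also: peak minus trough fluorescence over baseline after final BAM8-22 challenge near maximal dose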
RGS4 act: potentiators or activators of RGS4. HEK293 M3R/inducible RGS4, carbachol calcium flux Fluo4; hits give low values. B-score at 10 µM. 310,000 tested, 0.92% active. AID 463111;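 active = B-score of the integrated calcium signal more than 4 SD below the library mean, with starting fluorescence not abnormally high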;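 also: negative B-score means reduced calcium response which marks RGS4 activation or potentiation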
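Assay system: HEK293 FlpIn-TREx cells, stable M3R, doxycycline-inducible RGS4 / Probe or stimulus: carbachol, ECmax concentration / Times: overnight RGS4 induction, 30 min dye load 37 °C, 20 min compound RT / Signal: kinetic calcium fluorescence imaging with Fluo4-AM dye, 2 µM / Measure: Agonist-evoked peak-minus-minimum fluorescence over baseline, integrated ratio, B score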
MrgX1 PAM: allosterically activates human MrgX1 receptor signaling; Q96LB2; MrgX1-HEK293, Fluo-4 calcium flux, FDSS; hits give high values; B-score at 10 µM; 310,000 tested, 0.63% active; AID 588675;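 active = plate-corrected calcium response at least 3 library SD above typical, normal starting fluorescence, not activating the receptor alone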;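 also: compound read alongside a low EC10 to EC30 dose of BAM8-22 agonist; peak minus trough fluorescence over baseline measured at the second addition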
Cl transport mod: modulators of human KCC2 chloride dependent transport. B-score of Tl+ flux slope (higher = more flux/activation; lower = inhibition) at 10 µM. KCC2 cells, thallium flux FluoZin-2 fluorescence. Q9H2X9. AID 1456. 190,000 tested, 2.2% active;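 active = thallium flux slope and its plate-corrected score both differing from the plate sample mean at a set confidence after two filtering rounds, in either direction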;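 also: slope of fluorescence scaled to starting intensity during 10 to 20 s after thallium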
MrgX1 allo conf: human MrgX1 positive allosteric modulation, re-confirmation; shares compounds with MrgX1 PAM; MrgX1-HEK293, Fluo-4 calcium fluorescence, FDSS; activation (ratio percentage), % at 10 µM; 1,200 tested, 13% active;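 active = ratio at least 3 SD above the weak peptide control, stable starting fluorescence, no direct agonism earlier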;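 also: compound followed by low BAM8-22 agonist challenge near EC20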
HEK293 Ca flux: activity in parental HEK293 cells lacking MrgX1; shares compounds with MrgX1 antag; Fluo-4 calcium fluorescence, FDSS; fluorescence ratio F(max-min)/F0 at 10 µM; 4,000 tested, 2% active; AID 624111;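 active = duplicate-averaged calcium fluorescence ratio at least three times the standard deviation of buffer wells, a nonspecific response in parental cells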
HEK293 Ca counter: counter-screen for MrgX1 allosteric activators: effect in parental HEK293 cells; shares compounds with MrgX1 antag; parental HEK293 calcium flux, Fluo-4 fluorescence ratio; hits give high values; fluorescence ratio F(max-min)/F0 at 10 µM; 4,000 tested, 0.4% active; AID 624114;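 active = calcium fluorescence ratio, averaged over duplicates, at least 3 SD of the buffer-well ratio, meaning a nonspecific response in receptor-free cells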;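 also: untransfected parental HEK293 lacking MrgX1 used as counterscreen for MrgX1 allosteric activators; fluorescence change taken during the second addition on a kinetic imager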
HEK293 Ca cntr2: counter-screen for MrgX1 activators: effect in parental HEK293 cells | shares compounds with MrgX1 antag | Fluo-4 calcium fluorescence (FDSS); hits give high values | fluorescence ratio F(max-min)/F0 at 10 µM | 4,000 tested, 8.7% active | AID 624115;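 active = calcium fluorescence ratio at least three times the spread of buffer wells, meaning a non-specific response in parental cells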
Starred values were filed as active, the others as inactive. In the library only some 4.7% were active in any assay of this set; here they are far more common.

What do the screens show for `COc1ccc(-c2nsc3c(SCc4ccccc4)ncnc23)cc1`?
MrgX1 agonist: inactive; RGS4 block: inactive; MrgX1 antag: inactive; RGS4 act: inactive; MrgX1 PAM: 6.8*; Cl transport mod: 1.4; MrgX1 allo conf: inactive; HEK293 Ca flux: inactive; HEK293 Ca counter: inactive; HEK293 Ca cntr2: inactive

How did NC(=O)CC(NC(=O)c1cccc(Br)c1)c1ccc(NC2CCCCCCC2)c([N+](=O)[O-])c1 (centres undefined) do in these assays?
MrgX1 agonist: inactive; RGS4 block: inactive; MrgX1 antag: inactive; RGS4 act: inactive; MrgX1 PAM: inactive

What do the screens show for `CCC1=NN2C(=N)/C(=C\c3ccc(SCc4ccco4)o3)C(=O)N=C2S1`?
MrgX1 agonist: inactive; RGS4 block: inactive; MrgX1 antag: inactive; RGS4 act: inactive; MrgX1 PAM: 22*; MrgX1 allo conf: inactive; HEK293 Ca flux: inactive; HEK293 Ca counter: inactive; HEK293 Ca cntr2: 57*

Results for O=C(Nc1ccc(Br)cc1)C1OCCc2ccccc21 (centres undefined) ?
MrgX1 agonist: inactive; RGS4 block: inactive; MrgX1 antag: inactive; RGS4 act: inactive; MrgX1 PAM: 11*; Cl transport mod: -0.71; MrgX1 allo conf: inactive; HEK293 Ca flux: inactive; HEK293 Ca counter: inactive; HEK293 Ca cntr2: inactive

What do the screens show for `COc1cccc(CN2CC(C(=O)N(C)Cc3nc4ccc(F)cc4[nH]3)CCC2=O)c1` (centres undefined)?
MrgX1 agonist: inactive; RGS4 block: inactive; MrgX1 antag: inactive; RGS4 act: inactive; MrgX1 PAM: 7*; MrgX1 allo conf: inactive; HEK293 Ca flux: inactive; HEK293 Ca counter: inactive; HEK293 Ca cntr2: inactive

Results for CCN1C(=O)CSC1=NC1C2CC3CC(C2)CC1C3 (centres undefined) ?
MrgX1 agonist: inactive; RGS4 block: inactive; MrgX1 antag: inactive; RGS4 act: inactive; MrgX1 PAM: 14*; MrgX1 allo conf: inactive; HEK293 Ca flux: inactive; HEK293 Ca counter: inactive; HEK293 Ca cntr2: inactive

Results for CCCCCCCCCCCCCCCC[n+]1cccc2ccccc21 ?
MrgX1 agonist: inactive; MrgX1 antag: inactive; MrgX1 PAM: inactive; Cl transport mod: 1.3

How did O=S(=O)(c1ccccc1)N1CCNCC1 do in these assays?
MrgX1 agonist: inactive; RGS4 block: inactive; MrgX1 antag: inactive; RGS4 act: inactive; MrgX1 PAM: inactive

How did COc1cccc(NC(=O)CN2C(=O)COc3ccc(Cl)cc32)c1 do in these assays?
MrgX1 agonist: inactive; RGS4 block: inactive; MrgX1 antag: inactive; RGS4 act: inactive; MrgX1 PAM: 7.7*; MrgX1 allo conf: inactive; HEK293 Ca flux: inactive; HEK293 Ca counter: inactive; HEK293 Ca cntr2: inactive

Results for O=C(Nc1ccccc1C(=O)O)c1cccc(NS(=O)(=O)c2ccc(Br)cc2)c1 ?
MrgX1 agonist: inactive; RGS4 block: inactive; MrgX1 antag: inactive; RGS4 act: inactive; MrgX1 PAM: 11*; MrgX1 allo conf: inactive; HEK293 Ca flux: inactive; HEK293 Ca counter: inactive; HEK293 Ca cntr2: inactive

Results for COc1ccc(/C=C2\SC(=O)N(CC(=O)Nc3cccc(C)c3)C2=O)cc1O ?
MrgX1 agonist: inactive; RGS4 block: inactive; MrgX1 antag: inactive; RGS4 act: inactive; MrgX1 PAM: inactive

Compound activity from PubChem BioAssay.
